Source: ChEMBL document CHEMBL2034955, “Thieno[3,2-b]thiophene-2-carboxylic acid derivatives as GPR35 agonists” (Bioorg Med Chem Lett, 2012)
The source made the active and inactive calls. The calls are words filed in the database; no cut-off is given here.

Experiments:
[1] = target: T1, G-protein coupled receptor 35 (Homo sapiens, UniProt Q9HC97); assay: Agonist activity at GPR35 in human HT-29 cells by dynamic mass redistribution assay; assay type: functional, cell-based
[2] = target: T1, G-protein coupled receptor 35; assay: Agonist activity at GPR35 in human HT-29 cells by dynamic mass redistribution assay relative to zaprinast; assay type: functional, cell-based
[3] = target: T1, G-protein coupled receptor 35; assay: Agonist activity at GPR35 in human U2OS cells expressing beta-lactamase and Gal4-VP16 transcription factor assessed as beta arrestin translocation after 5 hrs by Tango assay relative to zaprinast; assay type: functional, cell-based
In short: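 Tango GPR35-bla U2OS cells seeded at 10,000/well and cultured overnight in DMEM with 10% dialyzed FBS. Ligand stimulation 5 h at 37 °C/5% CO2, then LiveBLAzer FRET B/G substrate loading for 2 h. […] EC50 from monophasic sigmoidal fit. Two independent runs, each in duplicate (n = 4).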

[4] = target: T1, G-protein coupled receptor 35; assay: Agonist activity at GPR35 in human U20S cells expressing beta-lactamase and Gal4-VP16 transcription factor assessed as beta arrestin translocation after 5 hrs by Tango assay; assay type: functional, cell-based, U2OS
In short: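 Tango GPR35-bla U2OS cells seeded at 10,000/well and cultured overnight in DMEM with 10% dialyzed FBS. Ligand stimulation 5 h at 37 °C/5% CO2, then LiveBLAzer FRET B/G substrate loading for 2 h. EC50 from monophasic sigmoidal fit. Two independent runs, each in duplicate (n = 4).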

[5] = target: T1, G-protein coupled receptor 35; assay: Agonist activity at GPR35 in human HT-29 cells at 125 nM by dynamic mass redistribution assay in presence of CID 2745687; assay type: functional, cell-based
In short: (§1)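 Native HT-29 cells seeded at 32,000/well and cultured overnight to confluence in McCoy's 5a with 10% FBS at 37 °C/5% CO2, washed twice and held in 1x HBSS for 1 h. CID 2745687 was pre-incubated 10 min at varying doses, then agonist added at a fixed dose. DMR amplitude read 10 min poststimulation, background corrected. Two independent runs, each in duplicate (n = 4).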

[6] = target: T1, G-protein coupled receptor 35; assay: Agonist activity at GPR35 in human U20S cells expressing beta-lactamase and Gal4-VP16 transcription factor assessed as beta arrestin translocation at 10 uM after 5 hrs by Tango assay in the presence of ML-145; assay type: functional, cell-based; details: U2OS
In short: (§2)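 Tango antagonist format in GPR35-bla U2OS cells. Agonist at a fixed dose was combined with varying ML-145 doses, followed by 5 h stimulation at 37 °C and 2 h FRET B/G substrate loading. Coumarin/fluorescein ratio read out, with IC50 derived. Two independent runs, each in duplicate (n = 4).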

[7] = target: T1, G-protein coupled receptor 35; assay: Agonist activity at GPR35 in human HT-29 cells at 2 uM by dynamic mass redistribution assay in presence of CID 2745687; assay type: functional, cell-based; in short: as §1
[8] = target: T1, G-protein coupled receptor 35; assay: Agonist activity at GPR35 in human HT-29 cells at 250 nM by dynamic mass redistribution assay in presence of CID 2745687; assay type: functional, cell-based; in short: as §1
[9] = target: T1, G-protein coupled receptor 35; assay: Agonist activity at GPR35 in human U20S cells expressing beta-lactamase and Gal4-VP16 transcription factor assessed as beta arrestin translocation at 20 uM after 5 hrs by Tango assay in the presence of ML-145; assay type: functional, cell-based; details: U2OS; in short: as §2
[10] = target: T1, G-protein coupled receptor 35; assay: Agonist activity at GPR35 in human U20S cells expressing beta-lactamase and Gal4-VP16 transcription factor assessed as beta arrestin translocation at 64 uM after 5 hrs by Tango assay in the presence of ML-145; assay type: functional, cell-based; details: U2OS; in short: as §2
[11] = target: T1, G-protein coupled receptor 35; assay: Agonist activity at GPR35 in human HT-29 cells assessed as receptor internalization at 12.5 uM after 1 hr by confocal microscopy; assay type: functional, cell-based
In short: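 HT-29 cells treated 1 h with agonist in assay vehicle containing 0.1% DMSO (vehicle control), then permeabilized and immunostained with anti-GPR35 plus fluorescent secondary antibody. Internalization judged from confocal fluorescence images.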

[12] = target: T1, G-protein coupled receptor 35; assay: Agonist activity at GPR35 in human U20S cells expressing beta-lactamase and Gal4-VP16 transcription factor assessed as beta arrestin translocation at 100 uM after 5 hrs by Tango assay in the presence of ML-145; assay type: functional, cell-based; details: U2OS; in short: as §2

T1 sequence (Q9HC97 whole entry): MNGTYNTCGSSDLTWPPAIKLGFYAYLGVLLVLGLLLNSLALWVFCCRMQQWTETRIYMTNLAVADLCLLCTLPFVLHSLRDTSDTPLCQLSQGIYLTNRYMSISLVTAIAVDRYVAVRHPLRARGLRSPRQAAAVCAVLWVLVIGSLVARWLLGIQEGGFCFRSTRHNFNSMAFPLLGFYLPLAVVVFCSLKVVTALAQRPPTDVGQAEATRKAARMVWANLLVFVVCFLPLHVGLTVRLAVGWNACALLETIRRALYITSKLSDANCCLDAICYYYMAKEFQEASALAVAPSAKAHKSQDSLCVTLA

SMILES: O=C(O)c1sc2c(Br)csc2c1Cl
- EC50 ([1]; read-out: EC50): 1.03 µM
- Efficacy [2]: 262 pm
- Efficacy [3]: 68%
- EC50 ([4]; read-out: EC50): 39.2 µM

SMILES: Cc1sc2c(C)c(C(=O)O)sc2c1Br
- EC50 ([1]; read-out: EC50): 1.29 µM
- Efficacy [2]: 268 pm
- Efficacy [3]: 52%
- EC50 ([4]; read-out: EC50): 22.2 µM

SMILES: O=C(O)c1cc(=O)c2ccccc2[nH]1 [TRANSTORINE]
- EC50 ([1]; ht-29, read-out: EC50): 152 µM
- Efficacy [2]: 202 pm
- Efficacy [3]: > 60%
- EC50 ([4]; read-out: EC50): > 500 µM

SMILES: Cc1c(C(=O)O)[nH]c2c(Br)csc12
- EC50 ([1]; read-out: EC50): 11.8 µM
- Efficacy [2]: 222 pm
- Efficacy [3]: 24%
- EC50 ([4]; read-out: EC50): 113 µM

SMILES: O=C(O)c1sc2c(Br)c(Br)sc2c1O
- Activity [5]: inactive
- Activity [1]: Dose-dependent effect
- EC50 ([1]; read-out: EC50): 0.016 µM
- Efficacy [2]: 228 pm
- Efficacy [3]: 96%
- Activity [6]: inactive
- EC50 ([4]; read-out: EC50): 2.46 µM

SMILES: Cc1c(C(=O)O)sc2c(Br)c(Br)sc12
- Activity [1]: Dose-dependent effect
- EC50 ([1]; read-out: EC50): 0.7 µM
- Efficacy [2]: 232 pm
- Activity [7]: inactive
- Efficacy [3]: 52%
- EC50 ([4]; read-out: EC50): 36.5 µM

SMILES: O=C(O)c1sc2ccsc2c1O
- EC50 ([1]; read-out: EC50): 9.78 µM
- Efficacy [2]: 159 pm
- Efficacy [3]: 64%
- EC50 ([4]; read-out: EC50): 340 µM

SMILES: Cc1c(C(=O)O)sc2c(-c3cn[nH]c3)csc12
- EC50 ([1]; read-out: EC50): 0.37 µM
- Efficacy [2]: 180 pm
- Efficacy [3]: 102%
- EC50 ([4]; read-out: EC50): 52.5 µM

SMILES: CCOC(=O)c1sc2c(Br)c(Br)sc2c1C(F)(F)F
- EC50 ([1]; ht-29): Not Active
- EC50 ([4]; u2os): Not Active

SMILES: Cc1c(C(=O)O)sc2c(Br)csc12
- Activity [1]: Dose-dependent effect
- EC50 ([1]; read-out: EC50): 0.061 µM
- Efficacy [2]: 290 pm
- Efficacy [3]: 113%
- Activity [8]: inactive
- EC50 ([4]; read-out: EC50): 8.3 µM
- Activity [9]: inactive

SMILES: O=C(O)c1sc2c(Br)csc2c1C1CC1
- EC50 ([1]; read-out: EC50): 2.63 µM
- Efficacy [2]: 246 pm
- Efficacy [3]: 46%
- EC50 ([4]; read-out: EC50): 504 µM

SMILES: C#Cc1csc2c(C)c(C(=O)O)sc12
- EC50 ([1]; read-out: EC50): 1.48 µM
- Efficacy [2]: 257 pm
- Efficacy [3]: 102%
- EC50 ([4]; read-out: EC50): 54.8 µM

SMILES: Cc1c(C(=O)O)[nH]c2c(C3CC3)csc12
- EC50 ([1]; read-out: EC50): 8.37 µM
- Efficacy [2]: 228 pm
- Efficacy [3]: 35%
- EC50 ([4]; read-out: EC50): 119 µM

SMILES: Cc1c(C(=O)O)[nH]c2c(-c3cccnc3)csc12
- EC50 ([1]; read-out: EC50): 0.63 µM
- Efficacy [2]: 210 pm
- Efficacy [3]: 120%
- Activity [10]: inactive
- EC50 ([4]; read-out: EC50): 26.9 µM

SMILES: Cc1c(C(=O)O)sc2c(-c3cccnc3)csc12
- EC50 ([1]; read-out: EC50): 0.24 µM
- Efficacy [2]: 223 pm
- Activity [11]: Active
- Efficacy [3]: 118%
- EC50 ([4]; read-out: EC50): 11.8 µM

SMILES: O=C(O)c1sc2c(Br)c(Br)sc2c1C(F)(F)F
- EC50 ([1]; read-out: EC50): 0.51 µM
- Efficacy [2]: 230 pm
- Efficacy [3]: 52%
- EC50 ([4]; read-out: EC50): 31.1 µM

SMILES: Cc1c(C(=O)O)sc2c(C3CC3)csc12
- EC50 ([1]; read-out: EC50): 0.95 µM
- Efficacy [2]: 262 pm
- Efficacy [3]: 101%
- EC50 ([4]; read-out: EC50): 52.4 µM

SMILES: Cc1c(C(=O)O)sc2c(-c3ccsc3)csc12
- EC50 ([1]; read-out: EC50): 0.26 µM
- Efficacy [2]: 232 pm
- Activity [12]: inactive
- Efficacy [3]: 107%
- EC50 ([4]; read-out: EC50): 17.6 µM

SMILES: Cc1c(C(=O)O)n(C)c2c(Br)csc12
- EC50 ([1]; read-out: EC50): 5.3 µM
- Efficacy [2]: 290 pm
- Efficacy [3]: 77%
- EC50 ([4]; read-out: EC50): 87.5 µM
